Assay results taken from ChEMBL document CHEMBL1144731, “Structure-dependent inhibition of bladder and pancreatic cancer cell growth by 2-substituted glycyrrhetinic and ursolic acid derivatives” (Bioorg Med Chem Lett, 2008).
pIC50: −log10 of the molar value.

What was measured:
Format in all cases: functional, cell-based
[1] = Cytotoxicity against human KU7 cells
Method in brief: (§1)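 Cells seeded at 3×10^4 per well in DMEM:Ham's F-12 with 2.5% charcoal-stripped FBS and allowed 24 h to attach. Then exposed to DMSO vehicle or compound, with medium and compound renewed every 48 h. Cell number counted at set times on a Coulter particle counter. Triplicate runs; IC50 obtained by linear regression.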

[2] = Cytotoxicity against human Panc28 cells; method in brief: as §1
[3] = Cytotoxicity against human 253JBV cells; method in brief: as §1
[4] = tested on: PANC-1; test: Cytotoxicity against human Panc1 cells; method in brief: as §1

In the case of `COC(=O)[C@]12CC[C@@H](C)[C@H](C)[C@H]1C1=CC[C@@H]3[C@@]4(C)C=C(C#N)C(=O)C(C)(C)[C@@H]4CC[C@@]3(C)[C@]1(C)CC2`, the pIC50 [1] was 6.52, the pIC50 [2] was 6.01 and the pIC50 [3] was 6.77. For the same compound, the pIC50 [4] was 6.28.

Work on `COC(=O)[C@@]1(C)CC[C@]2(C)CC[C@]3(C)C(=CC(=O)[C@@H]4[C@@]5(C)C=C(I)C(=O)C(C)(C)[C@@H]5CC[C@]43C)[C@@H]2C1` yielded a pIC50 [1] of 5.52, a pIC50 [2] of 4.89 and a pIC50 [3] of 5.57. The pIC50 [4] was 5.39.

Compound `COC(=O)[C@@]1(C)CC[C@]2(C)CC[C@]3(C)C(=CC(=O)[C@@H]4[C@@]5(C)C=C(S(C)(=O)=O)C(=O)C(C)(C)[C@@H]5CC[C@]43C)[C@@H]2C1` has a pIC50 [1] of 5.48, a pIC50 [2] of 5.01 and a pIC50 [3] of 4.92. It also gave a pIC50 [4] of 5.11.

For `COC(=O)[C@@]1(C)CC[C@]2(C)CC[C@]3(C)C(=CC(=O)[C@@H]4[C@@]5(C)C=C(C(F)(F)F)C(=O)C(C)(C)[C@@H]5CC[C@]43C)[C@@H]2C1`, the pIC50 [1] was 6.42, the pIC50 [2] was 5.94 and the pIC50 [3] was 6.17. For the same compound, the pIC50 [4] was 6.09.

Compound `COC(=O)[C@@]1(C)CC[C@]2(C)CC[C@]3(C)[C@H](C(=O)C=C4[C@@]5(C)C=C(C(F)(F)F)C(=O)C(C)(C)[C@@H]5CC[C@]43C)[C@@H]2C1` has a pIC50 [1] of 5.86, a pIC50 [2] of 5.95 and a pIC50 [3] of 6.44. The pIC50 [4] was 6.17.

`COC(=O)[C@]12CC[C@@H](C)[C@H](C)[C@H]1C1=CC[C@@H]3[C@@]4(C)C=C(C(F)(F)F)C(=O)C(C)(C)[C@@H]4CC[C@@]3(C)[C@]1(C)CC2` gave a pIC50 [1] of 6.33, a pIC50 [2] of 5.95 and a pIC50 [3] of 6.77. For the same compound, the pIC50 [4] was 6.19.

For `COC(=O)[C@@]1(C)CC[C@]2(C)CC[C@]3(C)[C@H](C(=O)C=C4[C@@]5(C)C=C(I)C(=O)C(C)(C)[C@@H]5CC[C@]43C)[C@@H]2C1`, the pIC50 [1] was 5.58, the pIC50 [2] was 5.44 and the pIC50 [3] was 5.44. It also gave a pIC50 [4] of 5.35.

In the case of `CC1(C)C(=O)C(C#N)=C[C@]2(C)[C@H]3C(=O)C=C4[C@@H]5C[C@@](C)(C(=O)O)CC[C@]5(C)CC[C@@]4(C)[C@]3(C)CC[C@@H]12`, the pIC50 [1] was 5.23, the pIC50 [2] was 5.14 and the pIC50 [3] was 5.21. The pIC50 [4] was 5.42.

Work on `COC(=O)[C@]12CC[C@@H](C)[C@H](C)[C@H]1C1=CC[C@@H]3[C@@]4(C)CC[C@H](O)C(C)(C)[C@@H]4CC[C@@]3(C)[C@]1(C)CC2` [METHYL URSOLATE] yielded a pIC50 [1] of 5.05, a pIC50 [2] of 4.98 and a pIC50 [3] of 5.21. The pIC50 [4] was 4.93.

For `COC(=O)[C@@]1(C)CC[C@]2(C)CC[C@]3(C)C(=CC(=O)[C@@H]4[C@@]5(C)C=C(C#N)C(=O)C(C)(C)[C@@H]5CC[C@]43C)[C@@H]2C1`, the pIC50 [1] was 5.80, the pIC50 [2] was 5.74 and the pIC50 [3] was 6.60. The pIC50 [4] was 5.91.

For `COC(=O)[C@@]1(C)CC[C@]2(C)CC[C@]3(C)C(=CC(=O)[C@@H]4[C@@]5(C)C=C(P(=O)(OC)OC)C(=O)C(C)(C)[C@@H]5CC[C@]43C)[C@@H]2C1`, the pIC50 [1] was 5.43, the pIC50 [2] was 5.09 and the pIC50 [3] was 5.10. It also gave a pIC50 [4] of 5.21.

Compound `COC(=O)[C@]12CC[C@@H](C)[C@H](C)[C@H]1C1=CC[C@@H]3[C@@]4(C)C=C(I)C(=O)C(C)(C)[C@@H]4CC[C@@]3(C)[C@]1(C)CC2` has a pIC50 [1] of 5.22, a pIC50 [2] of 4.87 and a pIC50 [3] of 5.31. For the same compound, the pIC50 [4] was 5.16.
